Results taken from ChEMBL document CHEMBL1132647, “Synthesis, calcium mobilizing, and physicochemical properties of D-chiro-inositol 1,3,4,6-tetrakisphosphate, a novel and potent ligand at the D-myo-inositol 1,4,5-trisphosphate receptor” (J Med Chem, 1999).
pEC50: −log10 of the molar value. Where “and” joins values, the source holds several entries; their conditions need not be identical. Equal values may be shown once.

Legend:
L15 = test: Steady-State [Ca2+] Release from Saponin-Permeabilized L15 Cell Lines
RBL-1 = test: Steady-State [Ca2+] Release from Saponin-Permeabilized RBL Cell Lines; assay type: functional, cell-based, Rattus norvegicus
SH-SY5Y = test: Steady-State [Ca2+] Release from Saponin-Permeabilized SH-SY5Y cell line.; assay type: functional, cell-based, Homo sapiens
Lvec = test: Steady-State [Ca2+] Release from Saponin-Permeabilized Lvec Cell Lines; assay type: functional, cell-based
Method in brief: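 ⁴⁵Ca²⁺ release end point assay at 22 °C in saponin-permeabilized L15 cells (mouse L fibroblasts overexpressing type 1 InsP₃R about 8-fold) or Lvec vector-control cells. Stores were loaded with ⁴⁵Ca²⁺ in ATP-dependent fashion to steady state (about 15 min). Buffer was 120 mM KCl, 2 mM KH₂PO₄, 5 mM succinate, 20 mM Hepes, 2 mM ATP and 2.4 mM MgCl₂, at pH 7.2, with free Ca²⁺ set to 80–150 nM with EGTA. Retained ⁴⁵Ca²⁺ was counted by scintillation. 100% was the release by 10 µM Ins(1,4,5)P₃. EC50 and Hill slope came from curve fitting. At least four experiments in duplicate, mean ± SEM.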

[1] = Hill slope by computer-assisted curve fitting.
[2] = Hill slope by computer-assisted curve fitting
[3] = target: Inositol 1,4,5-trisphosphate receptor (Homo sapiens, UniProt Q14571+Q14573+Q14643); test: The compound was tested for inhibitory activity against Inositol 1,4,5-trisphosphate receptor in L15 cell line; assay type: cell-based
Method in brief: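 Incubation was 30 min at 4 °C with EGTA. Bound and free ligand were separated by vacuum filtration through glass fiber filters and counted by scintillation. IC50 and Hill slope came from computer curve fitting. At least three experiments in duplicate, mean ± SEM.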

| pEC50 (L15) | pEC50 (RBL-1) | pEC50 (SH-SY5Y) | Structure (SMILES) | further results |
| --- | --- | --- | --- | --- |
| 6.13 | 5.37 |  | O=P(O)(O)O[C@@H]1[C@H](O)[C@H](O)[C@@H](OP(=O)(O)O)[C@H](OP(=O)(O)O)[C@H]1O (stereo in doubt; 5) [INS(1,4,5)P3] |  |
| 6.91 | 6.77 | 7.29 | O=P(O)(O)O[C@@H]1[C@H](O)[C@H](O)[C@@H](OP(=O)(O)O)[C@H](OP(=O)(O)O)[C@H]1O (stereo in doubt; 1) [INS(1,4,5)P3] | pEC50 (Lvec): 6.61 |
|  | 5.38 | 6.77 | O=P(O)(O)O[C@@H]1[C@H](O)[C@H](O)[C@@H](OP(=O)(O)O)[C@H](OP(=O)(O)O)[C@H]1O (stereo in doubt) [INS(1,4,5)P3] |  |
|  |  |  | O=P(O)(O)O[C@@H]1[C@H](O)[C@H](O)[C@@H](OP(=O)(O)O)[C@H](OP(=O)(O)O)[C@H]1O (stereo in doubt; 1) | Hill coefficient [1]: 1; Hill coefficient [2]: 0.96 and 1.17 |
|  |  |  | O=P(O)(O)OC1C(O)C(OP(=O)(O)O)C(OP(=O)(O)O)C(O)C1OP(=O)(O)O (stereo unspecified) | IC50 [3]: 0.172 µM |
